Measurements taken from ChEMBL document CHEMBL4480362, “Design and synthesis of DNA-intercalative naphthalimide-benzothiazole/cinnamide derivatives: cytotoxicity evaluation and topoisomerase-IIα inhibition” (Medchemcomm, 2019).
Activity calls are given as the source filed them. The calls are words filed in the database; no cut-off is given here.

What was measured:
HT-29 = test: Cytotoxicity against human HT-29 cells assessed as reduction in cell viability after 48 hrs by MTT assay; type: functional, cell-based; conditions: HT-29, 48 h
Outline: (§1)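 Cell lines from NCCS were grown in DMEM with 10% FBS, penicillin and streptomycin at 37 °C, 5% CO2. Cells were seeded, left 24 h, then exposed to compound for 48 h. MTT (5 mg/ml stock) was added for 4 h. Formazan was dissolved in DMSO and absorbance read at 570 nm.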

MCF7 = test: Cytotoxicity against human MCF7 cells assessed as reduction in cell viability after 48 hrs by MTT assay; type: functional, cell-based; conditions: MCF7, 48 h; outline: as §1
A549 = test: Cytotoxicity against human A549 cells assessed as reduction in cell viability after 48 hrs by MTT assay; type: functional, cell-based; conditions: A549, 48 h; outline: as §1
Calf thymus DNA [1] = test: Binding affinity to calf thymus DNA assessed as increase in emission peak intensity at 10 uM by fluorescence spectroscopic method; type: nucleic-acid assay; conditions: Bos taurus
Outline: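 Compound held constant at 10 µM and titrated with CT DNA added in multiples of 0.5 µM, at 25 °C in a 1 cm quartz cuvette. Excitation at 350 nm; emission recorded from 355 to 500 nm after each addition. Spectra are averages of three scans.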

Calf thymus DNA [2] = test: Binding affinity to calf thymus DNA assessed as change in viscosity at 15 uM by ethidium bromide staining-based method; type: nucleic-acid assay; conditions: Bos taurus
[3] = target: DNA topoisomerase 2-alpha (Homo sapiens) (UniProt P11388); test: Inhibition of topoisomerase 2 (unknown origin) assessed as reduction in decatenation of kinetoplast DNA at 100 uM incubated for 30 mins by ethidium bromide staining based gel electrophoresis method
Calf thymus DNA [4] = test: Binding affinity to calf thymus DNA assessed as hyperchromicity at 15 to 30 uM by CD spectroscopic method; type: nucleic-acid assay; conditions: Bos taurus
Outline: (§2)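 CD spectra recorded from 225 to 325 nm with about 15 × 10^-6 M CT DNA. Compound:DNA molar ratios were 1:0 and 1:1, in 100 mM TE (pH 7.0) at 25 °C. Each spectrum is the average of three scans.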

Calf thymus DNA [5] = test: Binding affinity to calf thymus DNA assessed as absorption band formation at 25 uM by UV-vis spectra method; type: nucleic-acid assay; conditions: Bos taurus
Outline: (§3)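 CT DNA titrated into a cuvette holding about 25 µM hybrid in 100 mM TE (pH 7.0), at 25 °C with a 1 cm quartz cell. The compound stock was in DMSO, diluted into buffer. DNA was added stepwise until the hybrid absorption band stayed at a fixed wavelength. Solutions were prepared fresh the same day.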

Calf thymus DNA [6] = test: Binding affinity to calf thymus DNA assessed as positive band formation at 15 to 30 uM by CD spectroscopic method; type: nucleic-acid assay; conditions: Bos taurus; outline: as §2
Calf thymus DNA [7] = test: Binding affinity to calf thymus DNA assessed as hypochromic shift formation at 25 uM by UV-vis spectra method; type: nucleic-acid assay; conditions: Bos taurus; outline: as §3
[8] = system: Panel NCI-60 (60 carcinoma cell lines); test: Growth inhibition of human NCI60 cells after 72 hrs by SRB assay; type: functional
Calf thymus DNA [9] = test: Binding affinity to calf thymus DNA assessed as bathochromic shift at 25 uM by UV-vis spectra method; type: nucleic-acid assay; conditions: Bos taurus; outline: as §3

Sequence of DNA topoisomerase 2-alpha (Homo sapiens) (P11388 whole entry): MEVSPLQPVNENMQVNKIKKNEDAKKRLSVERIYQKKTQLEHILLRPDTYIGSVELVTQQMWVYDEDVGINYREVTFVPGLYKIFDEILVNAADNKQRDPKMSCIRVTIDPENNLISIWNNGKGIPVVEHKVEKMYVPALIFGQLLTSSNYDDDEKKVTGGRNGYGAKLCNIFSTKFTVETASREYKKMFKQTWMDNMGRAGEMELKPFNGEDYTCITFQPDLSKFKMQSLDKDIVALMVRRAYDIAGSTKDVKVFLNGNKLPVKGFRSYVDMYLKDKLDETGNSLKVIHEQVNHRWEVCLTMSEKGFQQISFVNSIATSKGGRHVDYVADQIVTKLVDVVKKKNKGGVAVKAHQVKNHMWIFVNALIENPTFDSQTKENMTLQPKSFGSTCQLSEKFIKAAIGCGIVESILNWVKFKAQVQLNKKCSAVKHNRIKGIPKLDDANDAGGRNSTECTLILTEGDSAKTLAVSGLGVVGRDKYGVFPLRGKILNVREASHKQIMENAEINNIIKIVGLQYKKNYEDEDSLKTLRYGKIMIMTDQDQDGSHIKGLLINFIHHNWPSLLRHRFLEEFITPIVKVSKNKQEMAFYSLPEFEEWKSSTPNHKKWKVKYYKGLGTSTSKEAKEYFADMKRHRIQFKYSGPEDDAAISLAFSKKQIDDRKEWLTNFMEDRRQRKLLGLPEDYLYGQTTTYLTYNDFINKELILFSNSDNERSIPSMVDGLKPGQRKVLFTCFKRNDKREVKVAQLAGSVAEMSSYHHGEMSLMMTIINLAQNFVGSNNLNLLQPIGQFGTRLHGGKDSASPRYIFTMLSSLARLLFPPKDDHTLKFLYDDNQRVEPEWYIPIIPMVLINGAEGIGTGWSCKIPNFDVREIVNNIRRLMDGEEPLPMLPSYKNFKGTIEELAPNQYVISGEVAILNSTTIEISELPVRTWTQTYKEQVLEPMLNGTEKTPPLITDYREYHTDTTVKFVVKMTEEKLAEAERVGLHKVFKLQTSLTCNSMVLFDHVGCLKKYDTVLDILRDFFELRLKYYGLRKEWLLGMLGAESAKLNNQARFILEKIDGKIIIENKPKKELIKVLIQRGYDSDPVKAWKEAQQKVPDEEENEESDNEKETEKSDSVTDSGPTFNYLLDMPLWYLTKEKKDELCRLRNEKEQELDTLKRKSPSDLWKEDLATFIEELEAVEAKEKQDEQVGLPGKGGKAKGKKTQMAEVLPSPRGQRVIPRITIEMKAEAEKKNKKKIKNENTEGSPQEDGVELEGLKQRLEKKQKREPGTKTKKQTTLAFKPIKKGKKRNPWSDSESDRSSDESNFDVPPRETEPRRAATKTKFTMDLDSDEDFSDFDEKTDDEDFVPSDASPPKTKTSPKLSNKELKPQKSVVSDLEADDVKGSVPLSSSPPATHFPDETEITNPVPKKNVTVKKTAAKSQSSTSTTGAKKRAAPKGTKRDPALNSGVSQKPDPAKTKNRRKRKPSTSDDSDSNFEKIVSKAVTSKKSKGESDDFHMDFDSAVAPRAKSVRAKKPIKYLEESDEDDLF

Activity (Calf thymus DNA [1]) | Activity (Calf thymus DNA [2]) | inhibition [3] | Activity (Calf thymus DNA [4]) | Activity (Calf thymus DNA [5]) | Activity (Calf thymus DNA [6]) | Activity (Calf thymus DNA [7]) | Activity (Calf thymus DNA [9]) [nm] | SMILES | IC50 (HT-29) [µM] | IC50 (MCF7) [µM] | IC50 (A549) [µM] | GI50 [8] [µM]
– | – | – | – | – | – | – | – | O=C(/C=C/c1cc(F)ccc1F)N1CCN(CCN2C(=O)c3cccc4cccc(c34)C2=O)CC1 | 4.18 | 11.2 | 6.39 | –
– | – | – | – | – | – | – | – | CCOc1ccc(/C=C/C(=O)N2CCN(CCN3C(=O)c4cccc5cccc(c45)C3=O)CC2)cc1 | 12 | 28.9 | 19.4 | –
Active | inactive | inactive | Active | – | – | – | – | O=C(/C=C/c1ccccc1)N1CCN(CCN2C(=O)c3cccc4cccc(c34)C2=O)CC1 | 16 | 22.9 | 21.9 | –
Active | Active | Active | – | Active | Active | Active | – | O=C(/C=C/c1ccc2c(c1)OCO2)N1CCN(CCN2C(=O)c3cccc4cccc(c34)C2=O)CC1 | 3.8 | 18 | 4.79 | –
– | – | – | – | – | – | – | – | COc1ccc2nc(NC(=O)CN3CCN(CCN4C(=O)c5cccc6cccc(c56)C4=O)CC3)sc2c1 | 4.22 | 7.94 | 4.76 | –
– | – | – | – | – | – | – | – | CCOc1ccc2nc(NC(=O)CN3CCN(CCN4C(=O)c5cccc6cccc(c56)C4=O)CC3)sc2c1 | 11.1 | 17.4 | 16.6 | –
– | – | – | – | – | – | – | – | Cc1cc2nc(NC(=O)CN3CCN(CCN4C(=O)c5cccc6cccc(c56)C4=O)CC3)sc2cc1C | 4.98 | 12.6 | 6.2 | –
– | – | – | – | – | – | – | – | O=C(/C=C/c1cc(F)cc(F)c1)N1CCN(CCN2C(=O)c3cccc4cccc(c34)C2=O)CC1 | 8.39 | 13.7 | 6.41 | –
– | – | – | – | – | – | – | – | Cc1ccc2nc(NC(=O)CN3CCN(CCN4C(=O)c5cccc6cccc(c56)C4=O)CC3)sc2c1 | 4.07 | 15 | 8.07 | –
– | – | – | Active | – | – | – | – | COc1cccc(/C=C/C(=O)N2CCN(CCN3C(=O)c4cccc5cccc(c45)C3=O)CC2)c1 | 15.6 | 34.1 | 21.7 | –
Active | Active | Active | Active | Active | Active | – | 2 | O=C(CN1CCN(CCN2C(=O)c3cccc4cccc(c34)C2=O)CC1)Nc1ccc2ncsc2c1 | 3.72 | 7.91 | 4.07 | 1.38 to 43.3
– | – | – | – | – | – | – | – | O=C(/C=C/c1cc(F)c(F)c(F)c1)N1CCN(CCN2C(=O)c3cccc4cccc(c34)C2=O)CC1 | 13.8 | 19.5 | 14.8 | –
– | – | – | – | – | – | – | – | O=C(/C=C/c1cccc(C(F)(F)F)c1)N1CCN(CCN2C(=O)c3cccc4cccc(c34)C2=O)CC1 | 17 | 26.4 | 19.7 | –
– | – | – | – | – | – | – | – | O=C(/C=C/c1ccc(F)cc1F)N1CCN(CCN2C(=O)c3cccc4cccc(c34)C2=O)CC1 | 17.4 | 23.5 | 16.2 | –
– | – | – | – | – | – | – | – | CN(C)c1ccc(/C=C/C(=O)N2CCN(CCN3C(=O)c4cccc5cccc(c45)C3=O)CC2)cc1 | 4.01 | 13.1 | 8.26 | –
– | – | – | – | – | – | – | – | COc1ccc(/C=C/C(=O)N2CCN(CCN3C(=O)c4cccc5cccc(c45)C3=O)CC2)c(OC)c1 | 23.9 | 28.7 | 27.2 | –
– | – | – | – | – | – | – | – | COc1ccc(/C=C/C(=O)N2CCN(CCN3C(=O)c4cccc5cccc(c45)C3=O)CC2)cc1O | 10.3 | 13.7 | 14.2 | –
– | – | – | – | – | – | – | – | O=C(CN1CCN(CCN2C(=O)c3cccc4cccc(c34)C2=O)CC1)Nc1nc2ccccc2s1 | 10.8 | 26.5 | 14.8 | –
– | – | – | – | – | – | – | – | O=C(/C=C/c1ccc(F)c(F)c1)N1CCN(CCN2C(=O)c3cccc4cccc(c34)C2=O)CC1 | 13.4 | 28.3 | 18.4 | –
Active | Active | Active | Active | – | Active | Active | – | Cc1nc2ccc(NC(=O)CN3CCN(CCN4C(=O)c5cccc6cccc(c56)C4=O)CC3)cc2s1 | 3.47 | 5.08 | 3.89 | 1.19 to 14.1

SMILES | Activity (Calf thymus DNA [1]) | Activity (Calf thymus DNA [2]) | inhibition [3] | Activity (Calf thymus DNA [4]) | Activity (Calf thymus DNA [5]) | Activity (Calf thymus DNA [6]) | Activity (Calf thymus DNA [7]) | Activity (Calf thymus DNA [9]) [nm] | IC50 (HT-29) [µM] | IC50 (MCF7) [µM] | IC50 (A549) [µM] | GI50 [8] [µM]
CN(C)CCN1C(=O)c2cccc3cc(N)cc(c23)C1=O [AMONAFIDE] | – | – | inactive | – | – | – | – | – | 5.46 | 4.05 | 7.76 | –
